# A number with no mark means an inactive call. Inconclusive results are not listed. Calls of active or inactive are those of the source.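 How the source made its calls, unless noted: active means RAM network inhibition above 8.4% in each of two replicates, 3 SD over the compound average; inconclusive means above 8.4% inhibition in only one replicate; inactive means 8.4% inhibition or less in each replicate.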
# Experiments:
# [1] = S. cerevisiae growth inhibition in permissive medium (OD615), pilot counter-assay for S. cerevisiae lifespan shortening project, permissive growth control (AID 705;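 active means growth inhibition above 25% in both replicates, a cutoff set 3 SD above the mean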); conditions: OD615, 24 h, at 10 µM, active compounds read high
# Method in brief: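 System: S. cerevisiae with engineered DeaD lifespan system / Measured by: absorbance (optical density) at 615 nm / Read-out: reduction in yeast growth (OD615) / Times: 4 h cell pre-growth, 24 h exposure at 30 °C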
# [2] = S. cerevisiae growth inhibition in restrictive medium, OD615, pilot screen, restrictive growth control, yeast lifespan reduction project (AID 706;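 active means growth inhibition above a set limit, 3 SD over mean compound inhibition, in both replicates, cut at about 43% in these data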;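 further: modified DeaD lifespan yeast strain shifted to restrictive glucose medium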); conditions: OD615, 48 h, at 10 µM, active compounds read high
# Method in brief: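 System: Engineered S. cerevisiae DeaD strain | Buffer or medium: Glucose-based CSMM-D restrictive medium | Schedule: 4 h pre-incubation, 48 h exposure at 30 °C | Technique: Optical density at 615 nm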
# [3] = doxorubicin toxicity protection in MRP-1 cells – H69AR cells, CellTiter-Glo, duplicate, MRP-1 activator project, pilot screen (AID 807;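 active means viability increase at or above a cutoff of the median across tested compounds plus 3 SD, cut at about 8.5% in these data, passing the limit was not always enough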;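 further: compound pretreatment 18-22 h then 72 h combined with doxorubicin; 0% = doxorubicin alone and 100% = vehicle without doxorubicin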); conditions: H69AR viability with doxorubicin, CellTiter-Glo luminescence; at 10 µM; active compounds read high
# [4] = viability of HCT116 without oncogenic beta-catenin – human colon tumor cells, pilot screen (AID 823;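 active means cell viability at or below a set limit in both duplicate runs, the limit being the all-compound median minus 4 SD, cut at about 23% in these data, passing the limit was not always enough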;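 further: 0% = wells killed by 20 µM Hyamine and 100% = untreated DMSO cell wells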); conditions: HCT116 beta-catenin knockout viability, CellTiter-Glo, 60 h; at 10 µM; active compounds read low
# [5] = viability of PTEN-null HCT116 cells – cell-based, HCT116 clonal line, CellTiter-Glo, pilot screen (AID 824;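 active means viability at or below 27.92% in each of two runs, the all-compound median minus 4 SD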;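 further: 0% = 20 µM Hyamine control and 100% = vehicle cell control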); conditions: HCT116 PTEN-deleted viability, 60 h, at 10 µM, active compounds read low
# [6] = RAM pathway blockade in budding yeast – dse1pr::URA3 reporter, 5-FOA selection, pilot screen (AID 869;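 active means inhibition over a set limit, the all-compound mean plus 3 SD, in both replicate runs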;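 further: 0% = DMSO wells with no growth and 100% = 10 µM 1-NA-PP1 with full growth; RAM network block rescues cells from 5-FOA so hits raise OD615 growth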); conditions: S. cerevisiae dse1pr::URA3 5-FOA growth, OD615, 2 d; at 10 µM; active compounds read high; strain carries analog-sensitive mutant Cbk1 kinase
# [7] = RAM signaling pathway blockade in yeast – S. cerevisiae, Pdr1DBD-CYC8 efflux-inhibited sensitized strain, primary screen (AID 1298);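 further: 0% = DMSO untreated cells without growth and 100% = 10 µM 1-NA-PP1 full growth; higher means more yeast growth rescued from 5-FOA killing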; conditions: S. cerevisiae cbk1-as DSE1-URA3 strain, 5-FOA growth OD615, 2 d; at 50 µM; active compounds read high
Structure (SMILES),growth inhibition [1],growth inhibition [2],viability increase [3],viability [4],viability [5],inhibition [6],RAM network inhibition [7]
Cc1ccc(S(=O)(=O)CC(C)N2CCOCC2)c(S(=O)(=O)CC(C)N2CCOCC2)c1 (stereo unspecified),-6.09%,-0.82%,1.48%,97%,94.4%,0.7%,1.89%
N#CCn1c(C2CCCCC2)nc2ccccc2c1=O,-27%,-22.9%,-4.23%,90.2%,84.5%,0.79%,3.71%
COc1ccc(NC(=O)C2CCCN2S(=O)(=O)c2ccc(F)cc2)cc1 (stereo unspecified),-11.8%,-12.7%,-0.14%,109%,99.2%,1.87%,-1.32%
COc1ccc(-c2nnc(NC(=O)c3ccccc3C)o2)cc1,-8.78%,-11.7%,-2.73%,27.6%,25.3% (active),1.86%,0.11%
Cc1cc2ncn(CC(O)COC3CCCCC3)c2cc1C (stereo unspecified),-8.15%,-2.2%,-2.98%,89.9%,90.3%,1.75%,4.21%
Cc1ccc(CC2C(=O)N(c3ncccn3)C(=O)C2C)cc1 (stereo unspecified),-5.95%,-9.6%,0.74%,104%,93.1%,0.685%,1.72%
Cc1ccc(CNC(=O)C2CCCN(c3nc4ccccc4o3)C2)cc1 (stereo unspecified),-20.4%,-13.5%,1.29%,101%,98.9%,0.85%,5.43%
COc1ccccc1-n1c(SC)nc(O)cc1=O,1.24%,-7.61%,0.84%,105%,99%,2.01%,4.2%
O=C(Cn1c(CN2CCCCC2)nc2ccccc2c1=O)NC1CCCCC1,-7.65%,-24.4%,-2.4%,95.4%,88%,-0.59%,-1.71%
Cc1ccc(O)c(NC(=O)CCC2CCCCC2)c1,-1.6%,1.04%,-3.63%,89.4%,84.5%,4.25%,4.08%
Oc1ccc(Br)cc1-c1nc2cnccn2c1NC1CCCC1,-11.9%,1.74%,-7.32%,55.5%,54.6%,-0.895%,-1.71%
O=S(=O)(c1cccc(-c2nnc(-c3cccnc3)o2)c1)N1CCCCC1,1.58%,-5.17%,-3.4%,86.9%,84.7%,1.22%,2.99%
Cc1cccn2cc(-c3ccc(S(=O)(=O)N4CCOCC4)cc3)nc12,-12.6%,-19.7%,-1.3%,83.5%,91%,1.75%,2.29%
CC1CC(C(O)c2ccccn2)C(=O)C(C(O)c2ccccn2)C1 (stereo unspecified),9.67%,-1.25%,-3.28%,97.8%,90.3%,0.35%,-0.58%
Cc1ccc(C)c(Nc2ncnc3nc[nH]c23)c1,-3.29%,0.02%,-1.34%,103%,103%,1.55%,2.66%
CCOC(=O)c1[nH]c2ccccc2c1NC(=O)c1ccc(Br)o1,-6.18%,-1.93%,-3.95%,70.3%,69.9%,0.96%,7.09%
Cn1c(=O)c2c(nc(NCc3ccccc3)n2C)n(C)c1=O,-4.99%,-2.69%,-1.73%,99.6%,95.4%,0.45%,1.42%
CCOc1ccc(C2CC(c3cccc(Cl)c3)n3nc(N)nc3N2)cc1 (stereo unspecified),5.36%,7.05%,-0.08%,92%,88.2%,1.14%,9.61%
CSC1=NCCN1C(=O)C(C)(C)Oc1ccc(Cl)cc1,7.64%,4.49%,-4.07%,91.2%,84.7%,0.3%,-0.37%
O=C(NCCCN1CCc2ccccc2C1)C1CCN(c2nnc(-n3cccc3)s2)CC1,2.54%,-1.29%,-3.55%,82.2%,79.4%,2.08%,5.45%
Cc1ccc2oc(=O)c3cnn(CC(=O)NC4CCN(Cc5ccccc5)CC4)c3c2c1,-4.11%,0.24%,-3.78%,88.3%,92%,1.77%,0.57%
COc1cc(C)c(C)cc1S(=O)(=O)N1CCN(Cc2ccccc2)CC1,9.11%,-12.5%,-3.89%,96.3%,93.5%,0.025%,5%
Cc1ccc(-c2noc(CSc3nnnn3C3CCCCC3)n2)cc1,-16.1%,-13.6%,-1.39%,89.8%,84%,0.525%,5.16%
CCCOC(=O)c1ccc(NC(=O)C2C3C=CC(O3)C2C(=O)O)cc1 (stereo unspecified),-8.39%,-22.8%,-1.49%,101%,95.4%,1.27%,0.36%

Structure (SMILES),growth inhibition [1],growth inhibition [2],viability increase [3],viability [4],viability [5],inhibition [6],RAM network inhibition [7]
O=C(CSc1nccn1-c1cccc(Cl)c1)Nc1ccc2c(c1)OCCO2,-11.7%,2.4%,6.11%,101%,93%,2.52%,3.35%
COc1ccc(-n2c(Cc3cc(=O)[nH]c(=O)[nH]3)nnc2SCc2ccccc2)cc1,6.28%,-3.2%,-0.7%,108%,103%,0.455%,3.82%
O=C(Cn1cc2c(n1)CCCC2)NCCCN1CCCC1,-3.79%,4.09%,0.07%,105%,99.3%,-0.37%,1.62%
Fc1ccc(C2CC(c3ccccc3)Nc3ncnn32)cc1 (stereo unspecified),-10.3%,-3.12%,-0.63%,93.5%,98.1%,1.04%,1.19%
CCOC(=O)c1ccc(NC(=O)CN2C(=O)CSC2=O)cc1,-1.29%,-0.27%,1.63%,95.7%,103%,3.08%,4.03%
CCCCOc1ccccc1C1C(C(=O)OC)=C(C)N(C)C(C)=C1C(=O)OC,-4.46%,-5.04%,-3.49%,83.1%,79.8%,0.225%,8.12%
CNC(=O)c1c[nH]n2c(=O)c(Cc3ccccc3F)c(C)nc12,-2.95%,-3.94%,-0.89%,87.7%,91.6%,1.17%,3.18%
CCC(=NCCc1ccccc1)C1=C(O)CCC1=O,3.04%,-0.44%,-2.05%,98.3%,98.8%,0.325%,2.13%
CCOc1ccc(N(CC(=O)NC(C)(C)C)S(=O)(=O)c2c(C)noc2C)cc1,-19.9%,-9.45%,-4.94%,81.5%,81.8%,0.36%,-1%
COc1cc(CCC(=O)N2CCN(c3ccc(N4CCOCC4)nn3)CC2)cc(OC)c1OC,7.64%,14.6%,-1.86%,106%,112%,0.43%,4.7%
Cc1oc(-c2cccc(Cl)c2)nc1CN1CCCC(C(=O)NC(C)c2ccc3c(c2)OCCO3)C1 (stereo unspecified),-7.17%,-16.3%,-4.74%,33.7%,37.5%,2.46%,5.6%
CCN(CCCNS(=O)(=O)c1ccc2c(c1)CCN2C(C)=O)c1cccc(C)c1,-4.96%,9.51%,-2.74%,75.3%,82.5%,0.28%,4.1%
CCC(C)(C(=O)NC1CCCCC1)N(C(=O)C1CCC(=O)N1)c1ccc(C)cc1 (stereo unspecified),2.44%,-4.21%,-1.97%,98.7%,92.1%,1.71%,1.9%
O=C(c1ccc(CN2CCOCC2)cc1)N1CCN(Cc2ccccc2)CC1,-15%,-5.85%,0.28%,97.5%,97.9%,0.83%,12.1%
Cc1ccccc1CN1CCN(CC(=O)NCc2ccccn2)C1=O,4.21%,10.8%,1.17%,106%,108%,-0.32%,1.55%
Cc1nc2ccccc2c2oc(C(=O)N3CCc4ccccc43)cc12,-11.5%,-16.6%,-0.71%,95.5%,89.1%,0.625%,-0.73%
CCOc1ccc(N(CC(=O)O)S(=O)(=O)c2cccnc2)cc1,-0.125%,-2.17%,1.18%,94.4%,102%,-0.27%,7.23%
CCSc1nc2ccccc2n1S(=O)(=O)c1ccccc1,-13.9%,-20.8%,-0.8%,101%,100%,0.395%,1.37%
O=C(Oc1c(Cl)cc(Cl)c2cccnc12)N1CCOCC1,-1.54%,2.49%,-2.13%,99.7%,95.3%,0.74%,0.25%
CCOc1ccc(-c2cc(CCCC(=O)NCc3cccnc3)no2)cc1,0.205%,12.9%,-3.69%,82.2%,92.9%,0.54%,2.74%
COc1ccc(Cl)cc1Nc1cc(C)nc2nc(C)nn12,-5.01%,-6.77%,-3.12%,103%,94.8%,-0.515%,3.45%
CCC(=O)N=c1sc2cc(F)cc(F)c2n1C,-6.05%,-7.75%,-5.39%,93.4%,87.8%,1.4%,3.13%
O=S(=O)(NCCc1csc(-c2cccnc2)n1)c1cccs1,1.37%,-2.33%,-1.11%,104%,96.8%,1.42%,0.73%
Cn1c(=O)[nH]c(=O)c2c1nc(CN1CCOCC1)n2Cc1ccc(F)cc1,-6.42%,-18.4%,-3.24%,98.5%,93.4%,2.65%,2.15%
